Test results published in article PMC4508496 (Theranostics, 2015).
“Also recorded” adds a separate entry of the source. * marks the point of attachment. AMC = Cc1cc(=O)oc2cc(N*)ccc12; Boc = CC(C)(C)OC(=O)*

Columns and labels:
[1] = tested on: MDA-MB-468 cells; test: Cell uptake of 1; assay type: cell-based, human; conditions: 30 min; 600,000 MDA-MB-468 cells, 1 µCi of 1; γ-counter
Method in brief: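 MDA-MB-468 cells (600,000 per well) were seeded for 6 h. Medium was then replaced with fresh medium carrying 1 µCi of the 18F-labelled probe per well. Cells and medium were harvested at 5, 10, 20, 30, 60 and 90 min, and radioactivity was counted on a γ-counter.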

[2] = tested on: MDA-MB-468 cells; test: Cellular efflux titration; assay type: cell-based, human; conditions: 120 min efflux
Method in brief: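 MDA-MB-468 cells (1 million per well) were loaded for 1 h at 37 °C with 4 μCi of the 18F probe plus 0, 5, 25 or 50 μM of its non-radioactive analogue. Medium was then refreshed, marking efflux time 0. At 5–120 min the medium was exchanged and the removed medium was γ-counted. Cells were harvested and counted at 120 min to back-calculate total radioactivity at time 0.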

[3] = Pharmacokinetic study of 1 in mice after i.v. administration; assay type: in vivo; conditions: i.v. about 3.0 mCi/kg, n = 5
Method in brief: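 Mice received the 18F radiotracer intravenously at about 3.0 mCi/kg. Mean plasma concentration–time profiles were fitted to a two-compartment model, from which t1/2, AUC0-t, CLtot, Vd and Cmax were derived.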

[4] = tested on: MDA-MB-468 tumor; test: MicroPET tumor uptake in MDA-MB-468 tumor-bearing nude mice; assay type: in vivo; conditions: for tumor uptake of 1: PET, n = 4
Method in brief: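 Female BALB/c nude mice (4–8 weeks) received subcutaneous foreleg xenografts of 4 × 10^7 MDA-MB-468 cells in PBS, grown 4–6 weeks. Under isoflurane, mice were randomised to tail-vein dosing: 85 µCi of the 18F probe alone, or the probe plus 20 µmol/kg of its non-radioactive analogue. Ten-minute static PET scans were taken at 10 min to 6 h, reconstructed by 3D OSEM without attenuation or scatter correction. Decay-corrected ROI values were converted assuming 1 g/mL tissue density and divided by administered activity to give %ID/g.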

[5] = tested on: MDA-MB-468 cells; test: MTT assay; assay type: cell-based, human; conditions: for cells survived (MTT): MDA-MB-468
Method in brief: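 MDA-MB-468 cells in log phase were seeded at 3 × 10^3 per well and settled 12 h (37 °C, 5% CO2). They were then exposed to the test compound at 25, 50 or 100 µM in medium for 3, 6 or 12 h. MTT (5 mg/mL stock in PBS, pH 7.4) was added for 4 h, and formazan was dissolved in 10% SDS/PBS. Absorbance was read at 570/680 nm. Viability (%) = mean treated absorbance / mean control absorbance × 100.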

[6] = target: T1, furin (Homo sapiens, UniProt P09958); test: Michaelis-Menten kinetics of furin cleavage; assay type: biochemical
T1 sequence (P09958 108-595 limits assumed): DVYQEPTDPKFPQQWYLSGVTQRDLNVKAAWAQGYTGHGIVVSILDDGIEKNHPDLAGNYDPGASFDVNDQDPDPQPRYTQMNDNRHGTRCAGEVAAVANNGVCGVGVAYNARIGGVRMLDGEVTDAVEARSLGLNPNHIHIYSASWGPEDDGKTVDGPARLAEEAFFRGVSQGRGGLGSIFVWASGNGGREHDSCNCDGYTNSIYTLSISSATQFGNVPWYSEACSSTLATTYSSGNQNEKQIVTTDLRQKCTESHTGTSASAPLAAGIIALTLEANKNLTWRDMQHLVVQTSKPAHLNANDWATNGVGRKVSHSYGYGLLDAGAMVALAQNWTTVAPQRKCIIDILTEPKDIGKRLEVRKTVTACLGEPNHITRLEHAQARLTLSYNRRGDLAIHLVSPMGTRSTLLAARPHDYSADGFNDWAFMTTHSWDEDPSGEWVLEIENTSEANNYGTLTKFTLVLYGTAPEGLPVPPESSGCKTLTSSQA

[7] = target: T1, furin; test: Time course HPLC analysis of furin-controlled condensation; assay type: biochemical; conditions: 100 µM, 1 nmol/U of furin, 37 °C
Method in brief: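 The non-radioactive analogue (100 µM) was incubated with furin (1 nmol/U) at 37 °C. Mixtures were analysed by HPLC eluted with CH3CN and water, each containing 0.1% TFA, against the untreated compound in water.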

[8] = Nanoparticle characterisation after furin incubation; assay type: physicochemical; conditions: 100 μM, furin 1 nmol/U, pH 7.4, 37 °C, 4 h vs before incubation
Method in brief: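 The non-radioactive analogue (100 µM) was incubated with furin (1 nmol/U) for 4 h at 37 °C. UV-vis spectra were recorded at room temperature. For TEM (200 kV), carbon-coated copper grids were dipped in the suspension, plunged into liquid nitrogen and freeze-dried. SEM was run on the same mixture. One furin unit releases 1 pmol MCA from Boc-RVRR-MCA per minute at 30 °C.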

[9] = tested on: MDA-MB-468 cells; test: Cell permeability of 1-Cold by fluorescence cell imaging; assay type: cell-based, human; conditions: 100 µM, 37 °C, 0.5 h, fluorescence microscopy
Method in brief: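 MDA-MB-468 breast adenocarcinoma cells were grown in DMEM with 10% FBS at 37 °C under 5% CO2. Cells (3 × 10^6) were exposed to the test compound (100 µM, 37 °C, 0.5 h) and washed three times with PBS. They were then imaged live on an inverted fluorescence microscope in the DAPI channel, with DIC overlay. The probe emits at 450 nm after intracellular furin-driven condensation.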

[10] = target: T1, furin; conditions: 30 °C; ref Bachem; cited from earlier work

Acetyl-Arg-Val-Arg-Arg-Cys(StBu)-Lys(^18F-FB)-CBT [compound 1]
cellular uptake (plateau) [1]: 20.4 % of total radioactivity
initial radioactivity retained after cell efflux ([2]; 4 μCi of 1 alone, 1 h pre-incubation 37 °C, 1 million cells): 13.1 ± 1.2%
initial radioactivity retained after cell efflux ([2]; 4 μCi of 1 co-incubated with 5 μM 1-Cold): 20.3 ± 4.2%
initial radioactivity retained after cell efflux ([2]; 4 μCi of 1 co-incubated with 25 μM 1-Cold): 28.5 ± 1.4%
initial radioactivity retained after cell efflux ([2]; 4 μCi of 1 co-incubated with 50 μM 1-Cold): 32.1 ± 0.9%
Cmax [3]: 7.471 mCi L^-1
mean AUC0-t [3]: 452.2 min mCi L^-1
tumor uptake ratio (Co-injected/1 alone) ([4]; 10 min p.i.): 2.5
tumor uptake of 1 ([4]; 10 min p.i., 85 µCi 1 alone): 1.02 ± 0.19 % ID/g
tumor uptake of 1 ([4]; 10 min p.i., co-injected 85 µCi 1 + 20 µmol/kg 1-Cold): 2.52 ± 0.95 % ID/g
tumor uptake ratio (Co-injected/1 alone) ([4]; 30 min p.i.): 3.6
tumor uptake of 1 ([4]; 30 min p.i., 85 µCi 1 alone): 1.12 ± 0.08 % ID/g
tumor uptake of 1 ([4]; 30 min p.i., co-injected 85 µCi 1 + 20 µmol/kg 1-Cold): 4.08 ± 0.48 % ID/g
tumor uptake ratio (Co-injected/1 alone) ([4]; 60 min p.i.): 6.4
tumor uptake of 1 ([4]; 60 min p.i., 85 µCi 1 alone): 0.52 ± 0.18 % ID/g
tumor uptake of 1 ([4]; 60 min p.i., co-injected 85 µCi 1 + 20 µmol/kg 1-Cold): 3.31 ± 1.22 % ID/g
tumor uptake ratio (Co-injected/1 alone) ([4]; 120 min p.i.): 7.9
tumor uptake of 1 ([4]; 120 min p.i., co-injected 85 µCi 1 + 20 µmol/kg 1-Cold): 2.27 ± 1.86 % ID/g
tumor uptake of 1 ([4]; 240 min p.i., 85 µCi 1 alone): 0.19 ± 0.03 % ID/g
tumor uptake of 1 ([4]; 240 min p.i., co-injected 85 µCi 1 + 20 µmol/kg 1-Cold): 1.55 ± 1.75 % ID/g
tumor uptake ratio (Co-injected/1 alone) ([4]; 360 min p.i.): 6.5
tumor uptake of 1 ([4]; 360 min p.i., 85 µCi 1 alone): 0.19 ± 0.05 % ID/g
tumor uptake of 1 ([4]; 360 min p.i., co-injected 85 µCi 1 + 20 µmol/kg 1-Cold): 1.28 ± 1.07 % ID/g

CC(=O)N[C@@H](CCCNC(=N)N)C(=O)N[C@H](C(=O)N[C@@H](CCCNC(=N)N)C(=O)N[C@@H](CCCNC(=N)N)C(=O)N[C@@H](CSSC(C)(C)C)C(=O)N[C@@H](CCCCNC(=O)c1ccc(F)cc1)C(=O)Nc1ccc2nc(C#N)sc2c1)C(C)C [1-Cold]
cells survived (MTT) ([5]; 25 µM, 3 h): 110%
cells survived (MTT) ([5]; 25 µM, 12 h): 98%
cells survived (MTT) ([5]; 50 µM, 3 h): 103%
cells survived (MTT) ([5]; 50 µM, 12 h): 105%
cells survived (MTT) ([5]; 100 µM, 3 h): 87%
cells survived (MTT) ([5]; 100 µM, 12 h): 68%
cytotoxicity to MDA-MB-468 cells (MTT), in words ([5]; up to 12 h (abstract: 50 µM)): did not impose cytotoxicity; also recorded: nontoxic
Kcat of furin relative to Boc-RVRR-AMC ([6]; calculated, Figure S10): 35 times
Kcat/KM of furin relative to Boc-RVRR-AMC ([6]; calculated, Figure S10): 15 times
binding affinity to furin, fold lower than that of Boc-RVRR-AMC ([6]; from KM values): 2.4 fold
time in which furin-controlled condensation was accomplished [7]: ≤ 2 h
UV-vis absorption at 500-700 nm (light scattering, aggregation) [8]: obvious increase of absorption
cell permeability (intracellular fluorescence) [9]: good cell permeability

Boc-RVRR-{AMC} [Boc-RVRR-AMC]
speed of furin cleavage of commercial substrate [10]: 1 pmol/U per min
